From ChEMBL document CHEMBL1781965, “Onoceranoid-type triterpenoids from Lansium domesticum” (2011)
≈ marks a conversion by molar mass, not a printed value.

Test system: Bacillus subtilis
Experiment: Antibacterial activity against Bacillus subtilis ATCC 6633 after 18 hrs by microdilution assay
Assay type: functional
Details: ATCC 6633, 18 h
Procedure, shortened: (§1)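 Broth microdilution in Mueller Hinton broth, inoculum 5 × 10^5–10^6 cfu/mL final, compounds dissolved in DMSO (at most 1% in the solution), 37 °C for 18 h aerobically. Blank controls received DMSO alone; magnolol served as positive control.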

Row | MIC [µg/mL] | Compound
1 | 12.5 (≈ 24.2 µM) | C=C(C)[C@@H]1CC=C(C)[C@H](CC[C@H]2C(=C)CC[C@@H](C(C)(C)O)[C@]2(C)CCC(=O)OCC)[C@@]1(C)CCC(=O)O
2 | 6.25 (≈ 13.7 µM) | C=C1CC[C@H]2C(C)(C)C(=O)CC[C@]2(C)[C@H]1CCC1=C(C)[C@H](O)C[C@H]2C(C)(C)C(=O)CC[C@]12C [LAMESTICUMIN D]

Test system: Shigella flexneri
Experiment: Antibacterial activity against Shigella flexneri ATCC 12022 after 18 hrs by microdilution assay
Assay type: functional
Details: ATCC 12022, 18 h
Procedure, shortened: as §1

Row | MIC [µg/mL] | Compound
3 | > 50 | C=C(C)[C@@H]1CC=C(C)[C@H](CC[C@H]2C(=C)CC[C@@H](C(C)(C)O)[C@]2(C)CCC(=O)OCC)[C@@]1(C)CCC(=O)O
4 | > 50 | C=C1CC[C@H]2C(C)(C)C(=O)CC[C@]2(C)[C@H]1CCC1=C(C)[C@H](O)C[C@H]2C(C)(C)C(=O)CC[C@]12C [LAMESTICUMIN D]

Test system: Escherichia coli
Experiment: Antibacterial activity against Escherichia coli ATCC 25922 after 18 hrs by microdilution assay
Assay type: functional
Details: ATCC 25922, 18 h
Procedure, shortened: as §1

Row | MIC [µg/mL] | Compound
5 | > 50 | C=C(C)[C@@H]1CC=C(C)[C@H](CC[C@H]2C(=C)CC[C@@H](C(C)(C)O)[C@]2(C)CCC(=O)OCC)[C@@]1(C)CCC(=O)O
6 | > 50 | C=C1CC[C@H]2C(C)(C)C(=O)CC[C@]2(C)[C@H]1CCC1=C(C)[C@H](O)C[C@H]2C(C)(C)C(=O)CC[C@]12C [LAMESTICUMIN D]

Test system: Staphylococcus aureus
Experiment: Antibacterial activity against Micrococcus pyogenes clinical isolate after 18 hrs by microdilution assay
Assay type: functional
Details: not given
Procedure, shortened: as §1

Row | MIC [µg/mL] | Compound
7 | 50 (≈ 96.8 µM) | C=C(C)[C@@H]1CC=C(C)[C@H](CC[C@H]2C(=C)CC[C@@H](C(C)(C)O)[C@]2(C)CCC(=O)OCC)[C@@]1(C)CCC(=O)O
8 | > 50 | C=C1CC[C@H]2C(C)(C)C(=O)CC[C@]2(C)[C@H]1CCC1=C(C)[C@H](O)C[C@H]2C(C)(C)C(=O)CC[C@]12C [LAMESTICUMIN D]

Test system: Pseudomonas aeruginosa
Experiment: Antibacterial activity against Pseudomonas aeruginosa ATCC 14502 after 18 hrs by microdilution assay
Assay type: functional
Details: ATCC 14502, 18 h
Procedure, shortened: as §1

Row | MIC [µg/mL] | Compound
9 | > 50 | C=C(C)[C@@H]1CC=C(C)[C@H](CC[C@H]2C(=C)CC[C@@H](C(C)(C)O)[C@]2(C)CCC(=O)OCC)[C@@]1(C)CCC(=O)O
10 | > 50 | C=C1CC[C@H]2C(C)(C)C(=O)CC[C@]2(C)[C@H]1CCC1=C(C)[C@H](O)C[C@H]2C(C)(C)C(=O)CC[C@]12C [LAMESTICUMIN D]

Test system: Bacillus cereus
Experiment: Antibacterial activity against Bacillus cereus clinical isolate after 18 hrs by microdilution assay
Assay type: functional
Details: not given
Procedure, shortened: as §1

Row | MIC [µg/mL] | Compound
11 | 3.12 (≈ 6.04 µM) | C=C(C)[C@@H]1CC=C(C)[C@H](CC[C@H]2C(=C)CC[C@@H](C(C)(C)O)[C@]2(C)CCC(=O)OCC)[C@@]1(C)CCC(=O)O
12 | 3.12 (≈ 6.86 µM) | C=C1CC[C@H]2C(C)(C)C(=O)CC[C@]2(C)[C@H]1CCC1=C(C)[C@H](O)C[C@H]2C(C)(C)C(=O)CC[C@]12C [LAMESTICUMIN D]

Test system: Staphylococcus aureus
Experiment: Antibacterial activity against Staphylococcus aureus ATCC 25923 after 18 hrs by microdilution assay
Assay type: functional
Details: ATCC 25923, 18 h
Procedure, shortened: as §1

Row | MIC [µg/mL] | Compound
13 | > 50 | C=C(C)[C@@H]1CC=C(C)[C@H](CC[C@H]2C(=C)CC[C@@H](C(C)(C)O)[C@]2(C)CCC(=O)OCC)[C@@]1(C)CCC(=O)O
14 | > 50 | C=C1CC[C@H]2C(C)(C)C(=O)CC[C@]2(C)[C@H]1CCC1=C(C)[C@H](O)C[C@H]2C(C)(C)C(=O)CC[C@]12C [LAMESTICUMIN D]

Test system: Serratia marcescens
Experiment: Antibacterial activity against Serratia marcescens ATCC 25419 after 18 hrs by microdilution assay
Assay type: functional
Details: ATCC 25419, 18 h
Procedure, shortened: as §1

Row | MIC [µg/mL] | Compound
15 | > 50 | C=C(C)[C@@H]1CC=C(C)[C@H](CC[C@H]2C(=C)CC[C@@H](C(C)(C)O)[C@]2(C)CCC(=O)OCC)[C@@]1(C)CCC(=O)O
16 | > 50 | C=C1CC[C@H]2C(C)(C)C(=O)CC[C@]2(C)[C@H]1CCC1=C(C)[C@H](O)C[C@H]2C(C)(C)C(=O)CC[C@]12C [LAMESTICUMIN D]

Test system: Staphylococcus epidermidis
Experiment: Antibacterial activity against Staphylococcus epidermidis ATCC 12228 after 18 hrs by microdilution assay
Assay type: functional
Details: ATCC 12228, 18 h
Procedure, shortened: as §1

Row | MIC [µg/mL] | Compound
17 | 12.5 (≈ 24.2 µM) | C=C(C)[C@@H]1CC=C(C)[C@H](CC[C@H]2C(=C)CC[C@@H](C(C)(C)O)[C@]2(C)CCC(=O)OCC)[C@@]1(C)CCC(=O)O
18 | > 50 | C=C1CC[C@H]2C(C)(C)C(=O)CC[C@]2(C)[C@H]1CCC1=C(C)[C@H](O)C[C@H]2C(C)(C)C(=O)CC[C@]12C [LAMESTICUMIN D]

Test system: Alcaligenes faecalis
Experiment: Antibacterial activity against Alcaligenes faecalis ATCC 8750 after 18 hrs by microdilution assay
Assay type: functional
Details: ATCC 8750, 18 h
Procedure, shortened: as §1

Row | MIC [µg/mL] | Compound
19 | > 50 | C=C(C)[C@@H]1CC=C(C)[C@H](CC[C@H]2C(=C)CC[C@@H](C(C)(C)O)[C@]2(C)CCC(=O)OCC)[C@@]1(C)CCC(=O)O
20 | > 50 | C=C1CC[C@H]2C(C)(C)C(=O)CC[C@]2(C)[C@H]1CCC1=C(C)[C@H](O)C[C@H]2C(C)(C)C(=O)CC[C@]12C [LAMESTICUMIN D]

Test system: Micrococcus luteus
Experiment: Antibacterial activity against Micrococcus luteus ATCC 9341 after 18 hrs by microdilution assay
Assay type: functional
Details: ATCC 9341, 18 h
Procedure, shortened: as §1

Row | MIC [µg/mL] | Compound
21 | > 50 | C=C(C)[C@@H]1CC=C(C)[C@H](CC[C@H]2C(=C)CC[C@@H](C(C)(C)O)[C@]2(C)CCC(=O)OCC)[C@@]1(C)CCC(=O)O
22 | > 50 | C=C1CC[C@H]2C(C)(C)C(=O)CC[C@]2(C)[C@H]1CCC1=C(C)[C@H](O)C[C@H]2C(C)(C)C(=O)CC[C@]12C [LAMESTICUMIN D]
